# Source: PubChem (Broad Institute)
# ERAP1 inh = inhibitors of human ERAP1 aminopeptidase; Q9NZ08; recombinant ERAP1, Leu-AMC fluorescence, 60 min; inhibition, % at 10.7 µM; 0.15% of 340,000 active; AID 652197;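 active = mean replicate inhibition of at least 30%, or all replicates individually reaching that 30% level; inactive = mean below 30% and not every replicate reaching it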
# CASP6 VEID inh = blocks human caspase-6 cleavage activity. P55212. purified caspase-6, Z-VEID-R110 cleavage fluorescence. inhibition, % at 12.5 µM. 0.53% of 350,000 active;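 active = mean inhibition across replicates at least about 35%, with every replicate also reaching that limit, limit read from the data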
# Target sequence (P55212 24-179 limits assumed): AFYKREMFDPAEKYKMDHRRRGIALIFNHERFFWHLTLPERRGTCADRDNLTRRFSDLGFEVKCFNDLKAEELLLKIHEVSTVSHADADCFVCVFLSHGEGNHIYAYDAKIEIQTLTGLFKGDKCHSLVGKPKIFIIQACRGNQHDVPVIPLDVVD
# Target sequence (P55212 194-293 limits assumed): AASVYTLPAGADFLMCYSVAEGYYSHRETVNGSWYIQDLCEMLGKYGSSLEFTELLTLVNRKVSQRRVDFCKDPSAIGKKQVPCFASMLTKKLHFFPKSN
# rRNA inh HTS = selective bacterial rRNA inhibition in E. coli | E. coli WT GFP vs humanized-ribosome RFP mutants, fluorescence, 24 h; hits give low values; DMSO median 0, no signal -100 | GFP signal change (wild-type ribosome), % (test concentration not listed) | AID 720706 | 1.6% of 350,000 active;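 active = significant combined selectivity score with lowered wild-type GFP, culture density cut under 30%, mutant RFP and density less affected; inactive = any of these conditions unmet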
# S100A4 MyoIIA = blocks human S100A4 binding to myosin IIA peptide | inhibition, % at 10.7 µM | P26447 | AID 652163 | 0.14% of 360,000 active | S100A4/TAMRA-MyoIIA peptide fluorescence polarization;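 active = mean inhibition of at least 70% across replicates, with every replicate also reaching that level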
# Target sequence (P26447 whole entry, looked up): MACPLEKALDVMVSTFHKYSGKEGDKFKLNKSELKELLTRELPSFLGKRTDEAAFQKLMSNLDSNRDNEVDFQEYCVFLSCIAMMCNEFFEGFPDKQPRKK
#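 Compound dosing: one dose per compound; test system: human S100A4 monomer with TAMRA-labelled myosin IIA peptide; probe or stimulus: TAMRA-labelled myosin IIA heavy-chain peptide probe, 5 nM; medium: HEPES buffer with Ca2+, pH 7.2; schedule: 5 min incubation before reading; benchmarks: neutral control DMSO, positive control TFP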
# ARNT TACC3 PPI = disrupts binding between human ARNT and TACC3 | 0.66% of 390,000 active | AlphaScreen His-ARNT PAS-B/GST-TACC3 binding, luminescence; TACC3 fragment carries E629A point mutation | inhibition, % at 9.99 µM | Q9Y6A5;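 active = mean inhibition of replicates at least 50% and at least half of replicates each reaching 50%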
# PGC1a acetyl inh = PGC1a acetylation modulation, inhibitor mode; U2OS PGC1a acetylation, AlphaScreen anti-acetyl-lysine; with virally co-expressed GCN5 acetyltransferase; inhibition, % at 15.6 µM; 0.17% of 350,000 active;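 active = every replicate shows inhibition of at least 40%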
# Hits are given with their value; 0 = inactive; - = no result shown. Sampled rows, rich in hits. Any-hit rate of the full collection: about 2.4%.
SMILES,ERAP1 inh,CASP6 VEID inh,rRNA inh HTS,S100A4 MyoIIA,ARNT TACC3 PPI,PGC1a acetyl inh
COc1ccc2c3c(n(C)c2c1)[C@@H](CO)N(CC1CCOCC1)CC31CCN(C(=O)Nc2ccccc2)CC1,-,-,0,-,-,0
C[C@@H]1CN([C@@H](C)CO)S(=O)(=O)c2ccc(-c3ccccc3)cc2O[C@H]1CN(C)C(=O)Cc1ccccc1,0,0,0,0,0,0
O=C(CCC(=O)N1CCN(c2ccc(F)cc2)CC1)c1ccccc1,0,0,0,0,0,0
COc1ccc(C#Cc2ccc([C@@H]3[C@H](CO)N4CCCCN(C(=O)Nc5ccc(F)cc5)C[C@@H]34)cc2)cc1,0,0,0,0,0,0
N#C/C(=C/c1ccc(O)c(O)c1)C(=O)NCc1ccc(Cl)cc1,0,35.3,0,0,0,-
N=c1ccn(CC(=O)c2ccc(-c3ccccc3)cc2)cc1,0,0,-41.1,0,0,-
C[C@H](CO)N1C[C@H](C)[C@H](CN(C)CC2CC2)OCc2ccccc2-c2c(n(C)c3ccccc23)C1=O,0,0,0,90,0,0
O=C(NCCCn1ccnc1)/C(=C\c1ccco1)NC(=O)c1ccco1,0,0,0,0,57.4,-
CC(=O)Nc1ccc(-c2csc(Nc3ncccn3)n2)cc1,0,0,0,0,0,0
Cc1onc(-c2ccccc2Cl)c1C(=O)N[C@@H](C)c1ccccc1,0,0,-20.9,0,-,0
Cc1cc(C(=O)COC(=O)c2ccc(F)cc2)c(C)n1C,0,0,0,0,0,0
CSc1ccccc1NC(=S)N/N=C/c1cccn1Cc1ccc(F)cc1,0,0,-21,0,0,0
CCn1c(O)c(C=Nc2ccccc2)sc1=S,0,0,0,0,-,-
CC(C)C(OC(=O)c1ccccc1)c1nccc2ccccc12 (stereo unspecified),0,0,-28.1,0,0,-
Cc1nc(N2CCN(c3ccccc3)CC2)nc2c1C(=O)CC(C)C2 (stereo unspecified),0,0,-33,0,0,0
O=C1N=c2ccccc2=C1c1sc(=S)n(NC(=O)c2ccccc2)c1O,0,0,0,0,0,-
CC(C)NC(=O)N[C@@H]1CC[C@H](CC(=O)NCc2ccc(Oc3ccccc3)cc2)O[C@H]1CO,0,0,0,0,45.6,0
C[C@H](CO)N1C[C@H](C)[C@H](CN(C)C(=O)Nc2ccc(F)cc2)Oc2ncc(C#CCN(C)C)cc2C1=O,0,0,0,0,0,0
COc1ccc(S(=O)(=O)N2CCOC2CNC(=O)C(=O)NCCc2c[nH]c3ccccc23)cc1C (stereo unspecified),0,0,-14.6,0,0,0
COc1ccc(-c2nc3ccc(Cl)cn3c2Cc2cccc(Cl)c2)cc1OC,0,0,0,0,-,0
O=C(Nc1nnc(C2=COCCO2)o1)c1ccc(Br)cc1,0,0,0,0,0,-
COc1ccc(-n2cccc2/C=C2\C(=N)N3N=C(c4ccco4)SC3=NC2=O)cc1,0,0,-23,0,-,-
Cc1ccc([N+](=O)[O-])cc1S(=O)(=O)NCCc1c(C)[nH]c2c(C)cccc12,0,0,-20,0,0,0
CO[C@H]1CN(C)C(=O)c2ccc(NC(=O)Nc3ccccc3F)cc2OC[C@@H](C)N(C)C[C@@H]1C,0,0,0,0,0,0
COc1ccc(CNc2ccc(C)c(C)c2)c(OC)c1OC,0,0,-20.2,0,0,0
SMILES,ERAP1 inh,CASP6 VEID inh,rRNA inh HTS,S100A4 MyoIIA,ARNT TACC3 PPI,PGC1a acetyl inh
C[C@@H]1CN([C@@H](C)CO)S(=O)(=O)c2ccc(-c3cccnc3)cc2O[C@@H]1CN(C)Cc1ccncc1,0,0,0,0,0,0
CCCN(C)C[C@H]1Oc2ncc(C#CC3CC3)cc2C(=O)N([C@H](C)CO)C[C@H]1C,-,-,0,-,-,0
COc1ccc(OC)c(/C=N/NC(=O)c2cc[n+](CC(=O)c3ccccc3)cc2)c1,37,0,0,0,0,0
Nc1ccccc1N=Cc1ccc(-c2cccc(Cl)c2)o1,0,0,-25.9,0,0,0
CC=Cc1ccc2n(c1=O)C[C@H]1[C@H](CO)[C@@H](C(=O)NC3CCC3)N(CCC)[C@@H]21 (mixture of isomers),0,0,0,0,-,0
CCCC#Cc1cnc2c(c1)C(=O)N([C@H](C)CO)C[C@@H](C)[C@@H](CN(C)Cc1ccc(F)cc1)O2,0,0,0,0,0,0
CCOc1cc(/C=C2\C(=N)N3N=C(S(=O)(=O)CC)SC3=NC2=O)ccc1OC(=O)c1ccco1,0,0,0,0,0,0
CCN1[C@H](C(=O)NCCN2CCCCC2)[C@@H](CO)[C@@H]2Cn3c(ccc(-c4ccc(OC)cc4)c3=O)[C@@H]21,0,0,0,0,0,-
Cc1cc(N2CCN(C)CC2)nc2ccc(NC(=S)NCc3cccs3)cc12,0,0,-23.4,0,0,0
CCCCC[C@@H](/C=C/C1C(=O)C=C[C@H]1C/C=C\CCCC(=O)O)OC(C)=O (stereo partly specified),0,48,0,0,0,0
O=C1C(Sc2ccccc2)=C[C@@]2(O)CC[C@@H](O)[C@]1(Sc1ccccc1)[C@H]2O,-,0,-23.2,0,-,-
Cc1nn(-c2ccccc2)c(Cl)c1CN(C(=O)CCl)c1ccc(Cl)cc1,0,0,-32.2,0,0,-
CSc1nc2c(cnn2-c2ccccc2)c(=O)n1N,0,0,0,0,0,0
O=C(NCC1CCCCC1)[C@@H]1N[C@@H]2c3ccc(C4=CCCCC4)c(=O)n3C[C@@H]2[C@H]1CO,0,0,0,0,0,-
C/C(=C\c1ccco1)C1C(C#N)=C(N)Oc2n[nH]c(-c3ccc(C)cc3)c21 (stereo unspecified),0,0,-27.5,0,0,0
O=C(C[C@@H]1CC[C@H](NC(=O)Nc2cccc(F)c2)[C@@H](CO)O1)NCC1CCCCC1,0,0,0,0,0,0
COc1cccc(S(=O)(=O)N[C@@H]2CC[C@@H](CC(=O)NCc3ccc(F)cc3)O[C@@H]2CO)c1,0,0,0,0,0,0
COc1c(Br)cc([N+](=O)[O-])c(OC)c1C(=O)NC(=O)Nc1c(Cl)cccc1Cl,0,0,-38,0,0,0
O=C(N/N=C/c1cc(Cl)ccc1O)c1ccncc1,0,0,0,0,69,0
O=c1cc(-c2ccc(O)cc2)oc2c1ccc1ccccc12,0,0,0,0,-,0
COc1cc(/C=N/NC(=O)Nc2cccc3nsnc23)cc(OC)c1OC,-,-,-,-,0,0
COc1ccccc1N(C(=O)c1snc(C(N)=O)c1N)C(C(=O)NCc1ccccc1)c1ccc(O)cc1 (stereo unspecified),0,0,0,0,0,-
O=C(CSCc1c(Cl)cccc1Cl)Nc1cccnc1,0,0,-24,0,0,0
COc1ccc(S(=O)(=O)N(C)C[C@@H]2Oc3ccc(NC(=O)Nc4ccc(F)cc4)cc3C(=O)N([C@H](C)CO)C[C@H]2C)cc1,0,0,0,0,0,0
